PMC10403215 (Science Advances, 2023)
≈ marks a conversion by molar mass, not a printed value.

Legend:
S. aureus USA300 = assay: Transmission electron microscopy of cell structure; assay type: cell-based, Staphylococcus aureus; details: 0.5× MIC, cell lysis within 4 hours
[1] = system: S. aureus MRSA strain USA300; assay: MIC, broth microdilution; assay type: cell-based; details: Staphylococcus aureus
Outline: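 CLSI M07-A10 broth microdilution with twofold serial dilutions of test compound in MH broth. Inoculum was cells grown in MH broth at 37°C with shaking to OD600 0.4–0.6, diluted to ~1 × 10⁵ CFU/ml final. Run in duplicate, three independent experiments.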

[2] = system: S. aureus MRSA strain USA300; assay: Murine epicutaneous infection model; assay type: in vivo, BALB/c mice
S. aureus Newman [3] = assay: Time-killing assay, exponential culture; assay type: cell-based, Staphylococcus aureus; details: control experiment
Outline: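 Newman grown in LB at 37°C with shaking to OD600 0.4–0.6, then diluted to 1 × 10⁶ CFU/ml in LB containing various concentrations of test compound, with vancomycin as comparator. Incubated at 37°C with shaking. Serial dilutions plated on LB agar at set time points for CFU/ml. Duplicate, three independent experiments.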

[4] = system: MRSA USA300 preformed biofilm; assay: Preformed biofilm eradication, crystal violet; assay type: cell-based, Staphylococcus aureus; details: control
Outline: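 Eradication of preformed USA300 biofilms by test compound was quantified by crystal violet staining after washing. Three independent experiments, triplicate runs per concentration.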

S. aureus Newman [5] = assay: MIC, broth microdilution; assay type: cell-based; details: Staphylococcus aureus
[6] = system: S. aureus RN4220 overexpressing putative target genes; assay: MIC against strains overexpressing putative target proteins; assay type: cell-based, Staphylococcus aureus; details: fig. S4A
[7] = system: stationary phase S. aureus Newman cells; assay: Stationary-phase persister cell killing; assay type: cell-based, Staphylococcus aureus; details: 100× or 10× MIC
S. aureus Newman [8] = assay type: cell-based, Staphylococcus aureus; details: 40 mM, fig. S4C

Question: With `C[C@@H]1O[C@@H]1P(=O)(O)O` [fosfomycin] as the compound, how does the “cell wall integrity (TEM)” value (S. aureus USA300) read?
Answer: The value was “severely impaired”.

Question: What about the MIC [1] of the same compound?
Answer: The MIC was 4 µg/mL (≈ 29 µM).

Question: How did the “killing effect compared to the vehicle control” value ([2]; 3 mg kg^−1) turn out when `COc1cccc(OC)c1C(=O)N[C@@H]1C(=O)N2[C@@H]1SC(C)(C)[C@@H]2C(=O)O` [Met, methicillin] was run?
Answer: Its value is “no significant killing effect”.

Question: How did the “effectiveness, ChryA versus fusidic acid” value ([2]; bacterial colonization of wounds on Day 16, fig. S3) turn out when `CC(=O)O[C@H]1C[C@@]2(C)[C@@H](C[C@@H](O)[C@H]3[C@@]4(C)CC[C@@H](O)[C@@H](C)[C@@H]4CC[C@@]32C)/C1=C(\CCC=C(C)C)C(=O)O` [fusidic acid] was run?
Answer: The value was “less effectiveness compared to the low dose of ChryA”.

Question: What about the MIC [1] of the same compound?
Answer: The MIC was 0.031 µg/mL (≈ 0.06 µM).

Question: `CN[C@H](CC(C)C)C(=O)N[C@H]1C(=O)N[C@@H](CC(N)=O)C(=O)N[C@H]2C(=O)N[C@H]3C(=O)N[C@H](C(=O)N[C@H](C(=O)O)c4cc(O)cc(O)c4-c4cc3ccc4O)[C@H](O)c3ccc(c(Cl)c3)Oc3cc2cc(c3O[C@@H]2O[C@H](CO)[C@@H](O)[C@H](O)[C@H]2O[C@H]2C[C@](C)(N)[C@H](O)[C@H](C)O2)Oc2ccc(cc2Cl)[C@H]1O` [Van, vancomycin] was tested. Which “killing speed compared with ChryA” value (S. aureus Newman [3]) did it give?
Answer: The value was “much slower killing”.

Question: And the antibiofilm ability [4]?
Answer: The antibiofilm ability was “no antibiofilm ability”.

Question: Which MIC (S. aureus Newman [5]) does the source give for `CC1(C)S[C@@H]2[C@H](NC(=O)Cc3ccccc3)C(=O)N2[C@H]1C(=O)O` [Pen, penicillin G] here?
Answer: The MIC was 0.125 µg/mL (≈ 0.374 µM).

Question: And the “effect of overexpression of each protein on sensitivity” value [6]?
Answer: The value was “no effect”.

Question: What about the tolerance of persisters [7] of the same compound?
Answer: Its tolerance of persisters is “high level of tolerance”.

Question: And the “effect of sole addition of lysine or UDP-GlcNAc on susceptibility” value (S. aureus Newman [8])?
Answer: Its value is “did not affect”.

Question: `O=C(O)c1cn(C2CC2)c2cc(N3CCNCC3)c(F)cc2c1=O` [Cipro, ciprofloxacin] was tested. Which tolerance of persisters [7] did it give?
Answer: The tolerance of persisters was “high level of tolerance”.
